Source: PMC8883746 (Journal of medicinal chemistry, 2021)
Where two headings read alike, the source gives them in different places.

Experiments:
r(CCUG)12–MBNL1 complex = test: TR-FRET assay measuring disruption of a preformed r; type: biochemical; conditions: read-out: IC50 for disrupting the r(CCUG)12–MBNL1 complex, in vitro
How it was run: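 5′-Biotinylated r(CCUG)12 was folded at 60 °C for 5 min in 20 mM HEPES pH 7.5 with KCl and NaCl. It was then brought into assay buffer with 2 mM MgCl2, 2 mM CaCl2, 5 mM DTT, 0.1% BSA and 0.5% Tween-20. MBNL1-His6 was added (final 60 nM protein, 80 nM RNA) for 15 min, then varying compound concentrations for 15 min. Streptavidin-XL665 (40 nM) and anti-His6-Tb (0.44 ng/μL) were added for 30 min at room temperature. The F545/F665 ratio, with excitation at 345 nm, was fitted to a Hill equation.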

IR exon 11 splicing = type: cell-based; conditions: DM2 patient-derived fibroblasts; for rescue of IR exon 11 splicing (percent rescue): 1 μM
How it was run: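 DM2 patient-derived fibroblasts were treated at ~40% confluency in 6-well plates for 48 h. About 1 μg of total RNA was reverse transcribed. PCR ran 35 cycles (95/58/72 °C), and products were resolved on a 2% agarose gel, stained with ethidium bromide and quantified. Percent rescue = (untreated DM2 exclusion − treated exclusion)/(untreated DM2 exclusion − untreated WT exclusion) × 100.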

[1] = tested on: DM2 patient-derived fibroblasts; test: Cell viability; type: cell-based; conditions: 5 μM, 48 h
How it was run: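 Cells were treated in 96-well plates for 48 h. CellTiter-Glo reagent was added, plates sat 10 min at room temperature, and luminescence was read. n = 6 replicates in one independent experiment.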

[2] = tested on: RNA containing a single 2 × 2 CU/UC internal loop, r(5′-GACAGCCUGCUGUC-3′); test: NMR spectroscopy; type: binding; conditions: for shifts of RNA H6 and H8 proton resonances in 1D NMR: RNA with one 2×2 CU/UC internal loop; for binding to the RNA by waterLOGSY spectra: positive phase signals in the presence of RNA, 20:1 compound:RNA
How it was run: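 1D spectra were run on 100 μM RNA in D2O with compound titrated at 0.5–2.0 molar ratios. WaterLOGSY used 300 μM compound alone or with 15 μM RNA in H2O/5% D2O, phased so non-binders give negative NOEs. All spectra at 25 °C.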

[3] = tested on: r(CCUG)exp–MBNL1 nuclear foci; type: cell-based; conditions: 5 μM, DM2 patient-derived fibroblasts; untreated 7 ± 1
CNBP mature mRNA = CNBP mature mRNA levels by RT-qPCR in DM2 patient-derived fibroblasts; type: cell-based
How it was run: (§1)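 DM2 patient-derived fibroblasts were grown in DMEM/high glucose with 20% FBS at 37 °C and 5% CO2. Cells in 6-well plates were treated in growth medium at 40% confluency for 48 h. About 1 μg of total RNA was reverse transcribed, then run in SYBR Green qPCR. Abundance was normalized to GAPDH across 2 independent experiments.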

CNBP intron 1 [4] = test: CNBP intron 1 levels in wild-type fibroblasts; type: cell-based
How it was run: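 Wild-type donor fibroblasts (GM07492) were grown in MEM with 10% FBS and Glutagro at 37 °C and 5% CO2. Cells were treated at 40% confluency for 48 h. About 1 μg of total RNA was reverse transcribed and run in SYBR Green qPCR. Relative abundance was normalized to GAPDH.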

MAP4K4 exon 22a splicing = test: MAP4K4 exon 22a splicing; type: cell-based; conditions: NOVA-dependent splicing event
IR exon 11 inclusion = IR exon 11 inclusion in wild-type fibroblasts; type: cell-based
How it was run: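 Wild-type donor fibroblasts (GM07492) were grown in MEM with 10% FBS and treated at ~40% confluency for 48 h. About 1 μg of total RNA was reverse transcribed. PCR ran 35 cycles (95 °C 30 s, 58 °C 30 s, 72 °C 1 min). Products were separated on a 2% agarose gel, stained with ethidium bromide, and percent exon 11 exclusion was quantified by densitometry.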

[5] = target: base-paired RNA that does not contain internal loops; test: Microscale thermophoresis; type: binding; conditions: read-out: Kd for base pair control RNA; MST
How it was run: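 Cy5-labelled base-paired control RNA, GCG(CCUG)7(GCAG)5CGC, was used at 5 nM in 8 mM Na2HPO4 pH 7.0, 185 mM NaCl and 1 mM EDTA, folded at 60 °C for 5 min. It was mixed with 1:1 serial compound dilutions (0.05% Tween-20 final) and held 30 min at room temperature. MST settings: 80% power, 30 s laser-on. Kd came from a quadratic fit, averaged over two independent experiments.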

CNBP intron 1 [6] = test: CNBP intron 1 abundance by RT-qPCR in DM2 patient-derived fibroblasts; type: cell-based; conditions: doses of 5 and 1 μM
How it was run: as §1

SMILES | IC50 (r(CCUG)12–MBNL1 complex) [µM] | shifts of RNA H6 and H8 proton resonances in 1D NMR [2] | binding to the RNA by waterLOGSY spectra [2] | further results
Cc1ccc2nc(Nc3ccc4nc(N5CCOCC5)sc4c3)nc(NCCCO)c2c1 [compound 72, 3-((6-methyl-2-((2-morpholinobenzo[d]thiazol-6-yl)amino)quinazolin-4-yl)amino)propan-1-ol] | < 5 |  |  | 
Cc1ccc2nc(Nc3ccc4nc(NCC(C)(C)O)sc4c3)nc(NCCCO)c2c1 [compound 78, 3-((2-((2-((2-hydroxy-2-methylpropyl)amino)benzo[d]thiazol-6-yl)amino)-6-methylquinazolin-4-yl)amino)propan-1-ol] | < 5 |  |  | rescue of IR exon 11 splicing (IR exon 11 splicing; 5 μM, 48 h): significantly improved IR splicing; toxicity in DM2 patient-derived fibroblasts [1]: no toxicity
COc1ccc(Nc2nc(NCCCO)c3ccccc3n2)cc1 [compound 3] |  | Significant shifts in resonances | bound to the RNA | 
Cc1ccc2nc(Nc3ccc4nc(NC5CCN(Cc6ccccc6)CC5)sc4c3)nc(NCCCO)c2c1 [compound 71, 3-((2-((2-((1-benzylpiperidin-4-yl)amino)benzo[d]thiazol-6-yl)amino)-6-methylquinazolin-4-yl)amino)propan-1-ol] | < 5 |  |  | 
Cc1ccc2nc(Nc3ccc4nc(NCC(C)C)sc4c3)nc(NCCCO)c2c1 [compound 73, 3-((2-((2-(isobutylamino)benzo[d]thiazol-6-yl)amino)-6-methylquinazolin-4-yl)amino)propan-1-ol] | < 5 |  |  | 
CN(C)c1ccc(Nc2nc(NCCCO)c3ccccc3n2)cc1 [compound 4] |  | Significant shifts in resonances | bound to the RNA | 
OCCCNc1nc(Nc2ccc3c(c2)OCCO3)nc2ccccc12 [compound 7, 3-((2-((2,3-dihydrobenzo[b][1,4]dioxin-6-yl)amino)quinazolin-4-yl)amino)propan-1-ol] |  | Significant shifts in resonances | bound to the RNA | rescue of IR exon 11 splicing (percent rescue) (IR exon 11 splicing; 48 h): 12 ± 5%
Cc1ccc2nc(Nc3ccc4c(c3)OCCO4)nc(NCCCO)c2c1 [compound 58, 3-((2-((2,3-dihydrobenzo[b][1,4]dioxin-6-yl)amino)-6-methylquinazolin-4-yl)amino)propan-1-ol] | 12.7 ± 0.2 |  |  | 
CC(=O)Nc1ccc(Nc2nc(NCC3CCCO3)c3ccccc3n2)cc1 (centres unmarked) [compound 5] |  | Significant shifts in resonances | bound to the RNA | 
Cc1ccc2nc(Nc3ccc4nc(N5CCN(C)CC5)sc4c3)nc(NCCCO)c2c1 [compound 82, 3-((6-methyl-2-((2-(4-methylpiperazin-1-yl)benzo[d]thiazol-6-yl)amino)quinazolin-4-yl)amino)propan-1-ol] | < 5 |  |  | 
Cc1ccc2nc(Nc3ccc4nc(NCCN(C)C)sc4c3)nc(NCCCO)c2c1 [compound 79, 3-((2-((2-((2-(dimethylamino)ethyl)amino)benzo[d]thiazol-6-yl)amino)-6-methylquinazolin-4-yl)amino)propan-1-ol] | < 5 |  |  | rescue of IR exon 11 splicing (IR exon 11 splicing; any concentration studied): did not significantly rescue splicing; toxicity in DM2 patient-derived fibroblasts [1]: no toxicity
Cc1ccc2nc(Nc3ccc4nc(NCCN5CCOCC5)sc4c3)nc(NCCCO)c2c1 [compound 74, 3-((6-methyl-2-((2-((2-morpholinoethyl)amino)benzo[d]thiazol-6-yl)amino)quinazolin-4-yl)amino)propan-1-ol] | < 5 |  |  | 
Cc1ccc2nc(Nc3ccc4nc(C)sc4c3)nc(NCCCO)c2c1 [compound 63, 3-((6-methyl-2-((2-methylbenzo[d]thiazol-6-yl)amino)quinazolin-4-yl)amino)propan-1-ol] | 2.2 ± 0.5 |  |  | rescue of IR exon 11 splicing (percent rescue) (IR exon 11 splicing; 48 h): 33 ± 5%; rescue of IR exon 11 splicing (IR exon 11 splicing; 5 μM, 48 h): significantly improved IR splicing; number of r(CCUG)exp–MBNL1 nuclear foci per cell [3]: 5 ± 0.5; levels of CNBP mature mRNA (CNBP mature mRNA): did not affect; effects on CNBP intron 1 levels (CNBP intron 1 [4]): no effects were observed; effect on MAP4K4 exon 22a splicing (MAP4K4 exon 22a splicing): did not affect; effect on IR exon 11 inclusion (IR exon 11 inclusion): did not affect; Kd [5]: > 20 µM; toxicity in DM2 patient-derived fibroblasts [1]: no toxicity; abundance of CNBP intron 1 (CNBP intron 1 [6]): significantly reduced
